Measured values published in ChEMBL document CHEMBL2021780, “Antineoplastic agents. 548. Synthesis of iodo- and diiodocombstatin phosphate prodrugs” (J Nat Prod, 2012).
pIC50: −log10 of the molar value. In brackets after ≈: the same amount, converted by molar mass.

Columns and labels:
P388 = assay: Growth inhibition of mouse P388 cells after 48 hrs by Z1 Beckman/Coulter particle counter analysis; assay type: functional; conditions: P388, 48 h, read-out: ED50 (the source's name)
How it was run: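 Mouse P388 leukemia cells were incubated 24 h in 10% horse serum/Fisher medium, then exposed 48 h to serial compound dilutions. ED50 was calculated from cell counts on a Coulter Z1 particle counter.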

BXPC-3 = assay: Growth inhibition of human BxPC3 cells after 48 hrs by sulforhodamine B assay; assay type: functional; conditions: BXPC-3, 48 h
How it was run: (§1)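 NCI sulforhodamine B assay. Cells were seeded in 5% FBS/RPMI-1640 and incubated 24 h. Serial compound dilutions were then added for 48 h. Cells were fixed with trichloroacetic acid, stained with SRB and read by microplate reader. GI50 is the concentration giving 50% reduction in net protein increase, calculated from optical density data.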

MCF7 = assay: Growth inhibition of human MCF7 cells after 48 hrs by sulforhodamine B assay; assay type: functional; conditions: MCF7, 48 h; how it was run: as §1
SF-268 = assay: Growth inhibition of human SF268 cells after 48 hrs by sulforhodamine B assay; assay type: functional; conditions: SF-268, 48 h; how it was run: as §1
NCI-H460 = assay: Growth inhibition of human NCI-H460 cells after 48 hrs by sulforhodamine B assay; assay type: functional; conditions: NCI-H460, 48 h; how it was run: as §1
KM-20L2 = assay: Growth inhibition of human KM20L2 cells after 48 hrs by sulforhodamine B assay; assay type: functional; conditions: KM-20L2, 48 h; how it was run: as §1
DU-145 = assay: Growth inhibition of human DU145 cells after 48 hrs by sulforhodamine B assay; assay type: functional; conditions: DU-145, 48 h; how it was run: as §1
Neisseria gonorrhoeae = assay: Antibacterial activity against Neisseria gonorrhoeae ATCC 49226 by broth microdilution method; assay type: functional
How it was run: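 Broth microdilution followed NCCLS standard methods. Compounds were reconstituted in sterile DMSO and diluted in the appropriate medium immediately before testing. MIC was taken as the lowest concentration giving no visible growth (optically clear). Assays were repeated on separate days.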

[1] = Solubility of the compound in water; assay type: physicochemical
How it was run: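 Solubility expressed as amount dissolving in 1 mL H₂O at 25 °C.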

[2] = Growth inhibition of human KAT4 cells after 48 hrs by sulforhodamine B assay; assay type: functional; conditions: KAT-4, 48 h
SW-1736 = assay: Growth inhibition of human SW1736 cells after 48 hrs by sulforhodamine B assay; assay type: functional; conditions: SW-1736, 48 h
HUVEC [3] = assay: Antiangiogenic activity in HUVEC assessed as cell growth inhibition after 48 hrs by sulforhodamine B assay; assay type: functional, cell-based; conditions: Homo sapiens
How it was run: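 HUVECs were grown in EGM-2 medium and tested with the standard SRB growth assay following NCI Developmental Therapeutics Program Matrigel antiangiogenesis protocols. IC50 (concentration causing 50% inhibition) was calculated from plotted data.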

HUVEC [4] = assay: Antiangiogenic activity in HUVEC assessed as reduction of cord length at 0.001 ug/ml after 24 hrs by matrigel assay relative to control; assay type: functional, Homo sapiens; set-up: scale not given: the % may be the effect or the level left
How it was run: (§2)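 Commercial HUVECs grown in EGM-2 were seeded at 2 × 10⁵ cells/mL onto Matrigel, which had been polymerized 15 min at rt and then 30 min at 37 °C, per NCI DTP protocol. Compound was added and cells were incubated 24 h, then imaged by inverted microscopy. Cord length and junction number were scored against untreated control on a scale from − (none) to +++ (same as control), with ++ = 50% of control.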

HUVEC [5] = assay: Antiangiogenic activity in HUVEC assessed as reduction of number of junctions at 0.001 ug/ml after 24 hrs by matrigel assay relative to control; assay type: functional, Homo sapiens; set-up: scale not given: the % may be the effect or the level left; how it was run: as §2
HUVEC [6] = assay: Antiangiogenic activity in HUVEC assessed as cell growth at 0.01 ug/ml after 24 hrs by sulforhodamine B assay relative to control; assay type: functional, Homo sapiens
HUVEC [7] = assay: Antiangiogenic activity in HUVEC assessed as cell growth at 0.001 ug/ml after 24 hrs by sulforhodamine B assay relative to control; assay type: functional, Homo sapiens
HUVEC [8] = assay: Antiangiogenic activity in HUVEC assessed as cell growth at 0.0001 ug/ml after 24 hrs by sulforhodamine B assay relative to control; assay type: functional, Homo sapiens
HUVEC [9] = assay: Antiangiogenic activity in HUVEC assessed as cell growth at 0.00001 ug/ml after 24 hrs by sulforhodamine B assay relative to control; assay type: functional; conditions: Homo sapiens, read-out: Activity
HUVEC [10] = assay: Antiangiogenic activity in HUVEC assessed as cell growth at 0.1 ug/ml after 24 hrs by sulforhodamine B assay relative to control; assay type: functional, Homo sapiens; conditions: Homo sapiens, HUVEC, 24 h; read-out: Activity
[11] = Inhibition of purified tubulin assembly after 20 mins
How it was run: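 Purified tubulin at 10 μM in 0.8 M monosodium glutamate (pH 6.6), 0.4 mM GTP and 4% (v/v) DMSO, with varying compound concentrations. Extent of assembly was measured after 20 min at 30 °C.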

Row | SMILES | EC50 (P388) [µg/mL] | GI50 (BXPC-3) [µg/mL] | GI50 (MCF7) [µg/mL] | GI50 (SF-268) [µg/mL] | GI50 (NCI-H460) [µg/mL] | GI50 (KM-20L2) [µg/mL] | GI50 (DU-145) [µg/mL] | MIC (Neisseria gonorrhoeae) [µg/mL] | also measured
1 | C1CCNCC1.C1CCNCC1.COc1ccc(/C=C\c2cc(I)c(OC)c(I)c2)cc1OP(=O)(O)O | 0.011 | 0.33 | 0.07 | 0.041 | 0.025 | > 1 | 0.025 | < 0.5 | –
2 | COc1ccc(/C=C\c2cc(I)c(OC)c(OC)c2)cc1OP(=O)([O-])[O-].[K+].[K+] | 0.0021 | 0.381 | 0.0064 | 0.0057 | 0.0043 | 0.41 | 0.0038 | – | solubility ([1]; buffer): 14000 µg/mL; GI50 [2]: 0.37 µg/mL; GI50 (SW-1736): > 10 µg/mL; IC50 (HUVEC [3]): 0.00025 µg/mL; Activity (HUVEC [4]): 50%; Activity (HUVEC [5]): 75%; Activity (HUVEC [6]): 1%; growth at 0.001 µg/mL (HUVEC [7]; Homo sapiens, HUVEC, 24 h, read-out: Activity): 10%; Activity (HUVEC [8]): 77%; growth at 10 pg/mL (HUVEC [9]): 95%
3 | COc1ccc(/C=C\c2cc(I)c(OC)c(I)c2)cc1OP(=O)([O-])[O-].[Li+].[Li+] | 0.021 | 0.37 | – | 0.05 | 0.05 | – | 0.032 | < 0.5 | solubility ([1]; buffer): >= 4 mg/ml
4 | COc1ccc(/C=C\c2cc(I)c(OC)c(OC)c2)cc1OP(=O)([O-])[O-].[Na+].[Na+] | 0.002 | 0.469 | 0.018 | 0.018 | 0.017 | > 1 | 0.011 | – | solubility ([1]; buffer): 2000 µg/mL; IC50 (HUVEC [3]): 0.00035 µg/mL; Activity (HUVEC [6]): 14%; Activity (HUVEC [7]): 5%; Activity (HUVEC [8]): 104%; growth at 0.1 µg/mL (HUVEC [10]): 7%; pIC50 [11]: < 4.40
5 | COc1ccc(/C=C\c2cc(I)c(OC)c(I)c2)cc1OP(=O)(O)O.OCN(CO)CO.OCN(CO)CO | 0.026 | 0.33 | 0.047 | 0.04 | 0.025 | 0.94 | 0.021 | < 0.5 | –
6 | COc1ccc(/C=C\c2cc(I)c(OC)c(OC)c2)cc1OP(=O)(O)O.OCN(CO)CO.OCN(CO)CO | 0.0029 | 0.37 | 0.0048 | 0.0043 | 0.004 | 0.4 | 0.0047 | 32 | –
7 | COC(=O)CN.COC(=O)CN.COc1ccc(/C=C\c2cc(I)c(OC)c(I)c2)cc1OP(=O)(O)O | 0.011 | 0.36 | 0.1 | 0.054 | 0.03 | > 1 | 0.023 | < 0.5 | –
8 | C1COCCN1.C1COCCN1.COc1ccc(/C=C\c2cc(I)c(OC)c(OC)c2)cc1OP(=O)(O)O | 0.0032 | 0.21 | 0.0047 | 0.0037 | 0.0036 | 0.24 | 0.0026 | 16 | –
9 | COC(=O)CN.COC(=O)CN.COc1ccc(/C=C\c2cc(I)c(OC)c(OC)c2)cc1OP(=O)(O)O | 0.0026 | 0.16 | 0.0044 | 0.0033 | 0.0031 | 0.32 | 0.0021 | – | solubility ([1]; water, read-out: solubility): ≥ 2000 µg/mL
10 | COc1ccc(/C=C\c2cc(I)c(OC)c(OC)c2)cc1OP(=O)([O-])[O-].[Li+].[Li+] | 0.017 | 0.49 | 0.0038 | 0.004 | 0.0039 | – | 0.0043 | – | solubility ([1]; buffer): >= 2.4 mg/ml
11 | COC(=O)[C@@H](N)Cc1c[nH]c2ccccc12.COC(=O)[C@@H](N)Cc1c[nH]c2ccccc12.COc1ccc(/C=C\c2cc(I)c(OC)c(I)c2)cc1OP(=O)(O)O | 0.017 | 0.37 | 0.22 | 0.086 | 0.033 | > 1 | 0.026 | < 0.5 | –
12 | C1CCNCC1.C1CCNCC1.COc1ccc(/C=C\c2cc(I)c(OC)c(OC)c2)cc1OP(=O)(O)O | 0.0026 | 0.32 | 0.0065 | 0.0044 | 0.0036 | 0.51 | 0.0029 | – | solubility ([1]; water, read-out: solubility): ≥ 4000 µg/mL
13 | COc1ccc(/C=C/c2cc(I)c(OC)c(OC)c2)cc1O [DIIODOCOMBSTATIN] | 0.189 (≈ 0.458 µM) | 2.7 (≈ 6.55 µM) | 0.18 (≈ 0.437 µM) | 0.55 (≈ 1.33 µM) | 0.21 (≈ 0.509 µM) | 1.7 (≈ 4.12 µM) | 0.27 (≈ 0.655 µM) | – | –
14 | COC(=O)[C@@H](N)Cc1c[nH]c2ccccc12.COC(=O)[C@@H](N)Cc1c[nH]c2ccccc12.COc1ccc(/C=C\c2cc(I)c(OC)c(OC)c2)cc1OP(=O)(O)O | 0.0022 | 0.26 | 0.035 | 0.0097 | 0.0034 | 0.59 | 0.003 | 4 | –
15 | COc1ccc(/C=C\c2cc(OC)c(OC)c(OC)c2)cc1OP(=O)([O-])[O-].[Na+].[Na+] [FOSBRETABULIN DISODIUM] | 0.0004 | 0.23 | – | 0.036 | 0.029 | 0.034 | 0.0072 | – | pIC50 [11]: < 4.40
16 | COc1ccc(/C=C/c2cc(I)c(OC)c(I)c2)cc1O | > 10 | 3 (≈ 5.9 µM) | 0.94 (≈ 1.85 µM) | 3.3 (≈ 6.49 µM) | 3.4 (≈ 6.69 µM) | > 10 | 5.8 (≈ 11.4 µM) | – | –
17 | COc1ccc(/C=C\c2cc(F)c(OC)c(OC)c2)cc1O [FLUORCOMBSTATIN] | 0.002 (≈ 0.00657 µM) | – | 0.0027 (≈ 0.00887 µM) | 0.0016 (≈ 0.00526 µM) | 0.0032 (≈ 0.0105 µM) | > 1 | 0.0019 (≈ 0.00624 µM) | – | –
18 | C1COCCN1.C1COCCN1.COc1ccc(/C=C\c2cc(I)c(OC)c(I)c2)cc1OP(=O)(O)O | 0.014 | 0.35 | 0.066 | 0.054 | 0.033 | > 1 | 0.028 | < 0.5 | –
19 | COc1ccc(/C=C\c2cc(O)c(OC)c(OC)c2)cc1O | 0.26 (≈ 0.86 µM) | 2.3 (≈ 7.61 µM) | 0.49 (≈ 1.62 µM) | 0.0083 (≈ 0.0275 µM) | 0.19 (≈ 0.628 µM) | 1.2 (≈ 3.97 µM) | 0.0043 (≈ 0.0142 µM) | – | –
